Laboratory results reported in ChEMBL document CHEMBL3526142, “Biotransformation of a novel antimitotic agent, I-387, by mouse, rat, dog, monkey, and human liver microsomes and in vivo pharmacokinetics in mice” (Drug Metab Dispos, 2011).

Assays:
Liver microsome [1] = test: Drug level in dog liver microsomes assessed as compound retention time treated with 0.5 uM I-387 after 2 hrs by LC-MS/MS analysis; type: ADME, Canis lupus familiaris
In short: (§1)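 Pooled liver microsomes (1 mg/ml protein) incubated with 0.5 µM substrate and 3 mM NADPH in 65 mM potassium phosphate, pH 7.4, 1% methanol, at 37°C for 2 h. Stopped with ice-cold acetonitrile containing internal standard, centrifuged. Supernatant analysed by LC-MS/MS on a C18 column, 15-min gradient, with product ion scans for metabolite identification.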

Liver microsome [2] = test: Drug level in human liver microsomes assessed as compound retention time treated with 0.5 uM I-387 after 2 hrs by LC-MS/MS analysis; type: ADME; in short: as §1
[3] = Retention time of the compound at 0.5 uM by LC-MS/MS analysis; type: physicochemical
In short: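 After a 2 h incubation at 37°C with liver microsomes (1 mg/ml protein, 3 mM NADPH, 0.5 μM substrate, pH 7.4 phosphate buffer), samples were quenched with acetonitrile and centrifuged. Supernatant separated on a C18 column (15 min run, linear gradient 100% A to 100% B over 7 min) with LC-MS/MS ion trap detection.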

Liver = test: Drug level in mouse liver microsomes assessed as compound retention time treated with 0.5 uM I-387 after 2 hrs by LC-MS/MS analysis; type: ADME; in short: as §1
[4] = Drug level in monkey liver microsomes assessed as compound retention time treated with 0.5 uM I-387 after 2 hrs by LC-MS/MS analysis; type: ADME, Macaca mulatta; conditions: rhesus monkey; in short: as §1
Liver microsome [5] = test: Drug level in rat liver microsomes assessed as compound retention time treated with 0.5 uM I-387 after 2 hrs by LC-MS/MS analysis; type: ADME; in short: as §1

Drug metabolism (Liver microsome [1]): metabolite_detected
Drug metabolism (Liver microsome [2]): metabolite_detected
Retention_time [3]: 10.5 min
Drug metabolism (Liver): metabolite_detected
Drug metabolism [4]: metabolite_detected
Drug metabolism (Liver microsome [5]): metabolite_detected
Structure (SMILES): COc1cc(C(O)c2cccc(-c3cc4ccccc4[nH]3)c2)cc(OC)c1OC (stereo unspecified)
